Assay results from ChEMBL document CHEMBL3045605, “Synthesis and anticancer evaluation of novel 3,5-diaryl-thiazolo[4,5-d]pyrimidin-2-one derivatives” (2013).

Key:
Type in all cases: functional
SF-539 = assay: Anticancer activity against Homo sapiens (human) SF539 cells by SRB assay
How it was run: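 Five-dose NCI 60-cell-line panel testing at tenfold dilutions from 10−4 to 10−8 M, with growth read by sulforhodamine B protein staining. For each cell line: GI50 is the molar concentration giving half growth inhibition; TGI is total growth inhibition (cytostatic); LC50 is the molar concentration killing 50% of the initial cells (cytotoxic).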

MDA-MB-435 = assay: Anticancer activity against Homo sapiens (human) MDA-MB-435 cells assessed as cell growth at 10 uM by SRB assay; settings: read-out: Activity
How it was run: (§1)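 Single-dose screen in the NCI 60-human-tumour-cell-line panel (nine cancer types) at 10−5 M. Cell growth was estimated by sulforhodamine B protein staining and reported as percent growth of treated cells relative to untreated controls.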

HT-29 = assay: Anticancer activity against Homo sapiens (human) HT-29 cells by SRB assay
How it was run: (§2)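 NCI 60-line panel, five tenfold dilutions from 10−4 to 10−8 M, growth read by sulforhodamine B staining against untreated controls. From the dose–response per line: GI50 (molar concentration giving half growth inhibition), TGI (molar concentration giving total growth inhibition, cytostatic) and LC50 (molar concentration killing 50% of initial cells, cytotoxic).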

SNB-75 = assay: Anticancer activity against Homo sapiens (human) SNB75 cells assessed as cell growth at 10 uM by SRB assay; settings: read-out: Activity; how it was run: as §1
SR = assay: Anticancer activity against Homo sapiens (human) SR cells by SRB assay
How it was run: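 NCI five-dose follow-up on the 60-line human tumour panel at tenfold dilutions from 10−4 to 10−8 M, with growth read by sulforhodamine B protein assay against untreated controls. For each cell line, GI50 (half growth inhibition), TGI (total growth inhibition) and LC50 (50% death of initial cells) are calculated as molar concentrations.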

EKVX = assay: Anticancer activity against Homo sapiens (human) EKVX cells by SRB assay; how it was run: as §2
SNB-19 = assay: Anticancer activity against Homo sapiens (human) SNB19 cells assessed as cell growth at 10 uM by SRB assay; settings: read-out: Activity; how it was run: as §1

With `O=c1sc2c(Cl)nc(-c3ccccc3)nc2n1-c1ccccc1` the GI50 (SF-539) was 11 µM, the growth at 10 µM (MDA-MB-435) was 26% and the GI50 (HT-29) was 3.89 µM. It also gave a TGI (HT-29; read-out: pTGI (converted)) of 19.1 µM, a growth at 10 µM (SNB-75) of 12% and a GI50 (SR) of 2.63 µM. For the same compound, the TGI (SR; read-out: pTGI (converted)) was 21.4 µM, the GI50 (EKVX) was 25.7 µM and the growth at 10 µM (SNB-19) was 70%.
